The source made the active and inactive calls. No cut-off for these calls is given here.
Key:
[1] = system: MCF7; experiment: Growth inhibition of human MCF7 cells after 48 hrs by MTT assay; format: functional; conditions: MCF7, 48 h
Procedure, shortened: (§1)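 Proliferation read-out; GI50 taken as the concentration giving 50% reduction of cancer cell proliferation.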

[2] = Cytotoxicity against HEK293T cells assessed as reduction in cell viability after 48 hrs by MTT assay; format: cell-based, HEK-293T; conditions: human
[3] = system: A549; experiment: Growth inhibition of human A549 cells after 48 hrs by MTT assay; format: functional; conditions: A549, 48 h; procedure, shortened: as §1
[4] = system: HepG2; experiment: Growth inhibition of human HepG2 cells after 48 hrs by MTT assay; format: functional; conditions: HepG2, 48 h; procedure, shortened: as §1
[5] = Inhibition of porcine brain tubulin polymerization measured over 30 mins; set-up: species or system Sus scrofa
[6] = system: HeLa; experiment: Growth inhibition of human HeLa cells after 48 hrs by MTT assay; format: functional; procedure, shortened: as §1
[7] = target: T1, Tubulin (Homo sapiens) (UniProt P68371+Q9H4B7+P0DPH7+P68366+Q13509+Q71U36+P04350+Q3ZCM7+P07437+P68363+Q9BQE3+Q6PEY2+Q13885+Q9BVA1+Q9BUF5); experiment: Inhibition of tubulin polymerization in human HeLa cells assessed as abnormal microtubule network formation at 0.04 uM after 12 hrs by DAPI staining based immunofluorescence confocal laser scanning microscopic analysis; format: cell-based
[8] = target: T1, Tubulin (Homo sapiens); experiment: Inhibition of tubulin polymerization in human HepG2 cells assessed as abnormal microtubule network formation at 0.04 uM after 12 hrs by DAPI staining based immunofluorescence confocal laser scanning microscopic analysis; format: cell-based
[9] = system: HeLa; experiment: Antitumor activity against human HeLa cells xenografted in nude mouse assessed as necrosis of tumor cells at 10 mg/kg, ip after 14 days by hematoxylin and eosin staining based microscopic analysis; format: functional, organism-based
Procedure, shortened: (§2)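 Excised tumours and heart, liver, kidney and spleen were H&E-stained and examined microscopically. Tumour scoring covered cell arrangement and necrosis. Organ scoring covered inflammatory infiltration, edema, necrosis and cell morphology.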

[10] = species: Bos taurus; experiment: Inhibition of colchicine binding to calf brain tubulin preincubated for 1 hr followed by colchicine addition measured after 1 hr by UPLC-MS/MS analysis
[11] = system: HeLa; experiment: Antitumor activity against human HeLa cells xenografted in nude mouse assessed as loose and irregular arrangement of tumor cells at 10 mg/kg, ip after 14 days by hematoxylin and eosin staining based microscopic analysis; format: functional, organism-based; procedure, shortened: as §2
[12] = system: HeLa; experiment: Antitumor activity against human HeLa cells xenografted in nude mouse assessed as tumor volume at 10 mg/kg, ip after 14 days (reference value: 2292.17 mm3); format: functional
[13] = system: HeLa; experiment: Antitumor activity against human HeLa cells xenografted in nude mouse assessed as tumor weight at 10 mg/kg, ip after 14 days (reference value: 1.54 g); format: functional

| GI50 [1] | GI50 [3] | GI50 [4] | IC50 [5] | GI50 [6] | inhibition [7] | inhibition [8] | SMILES | CC50 at 48 h [2] | Activity [9] | inhibition [10] | Activity [11] | Activity [12] | Activity [13] |
| --- | --- | --- | --- | --- | --- | --- | --- | --- | --- | --- | --- | --- | --- |
| > 10 µM | > 10 µM | > 10 µM | > 40 µM | > 10 µM |  |  | COc1ccc2c(c1)c(C1CC(c3cc(OC)c(OC)c(OC)c3)=NN1C(=O)c1ccc(OC)nc1)cn2C (configuration not stated) | > 300 µM |  |  |  |  |  |
| 8.1 µM | 7.65 µM | 5.8 µM | 19.4 µM | 5.2 µM |  |  | Cn1cc(C2CC(c3ccc(Cl)cc3)=NN2C(=O)c2cccnc2)c2cc(Br)ccc21 (configuration not stated) | > 300 µM |  |  |  |  |  |
| 9.25 µM | 8.46 µM | 7.91 µM | 31.7 µM | 8.31 µM |  |  | Cn1cc(C2CC(c3ccccc3)=NN2C(=O)c2ccc(Cl)nc2)c2ccccc21 (configuration not stated) | > 300 µM |  |  |  |  |  |
| 7.2 µM | > 10 µM | 4.63 µM | 26.7 µM | > 10 µM |  |  | Cn1cc(C2CC(c3ccccc3)=NN2C(=O)c2cccnc2)c2ccccc21 (configuration not stated) | > 300 µM |  |  |  |  |  |
|  |  |  |  |  | inactive | inactive | CC(=O)O[C@H]1C(=O)[C@@]2(C)[C@H]([C@H](OC(=O)c3ccccc3)[C@]3(O)C[C@H](OC(=O)[C@H](O)[C@@H](NC(=O)c4ccccc4)c4ccccc4)C(C)=C1C3(C)C)[C@]1(OC(C)=O)CO[C@@H]1C[C@@H]2O |  |  |  |  |  |  |
| 1.11 µM | 0.99 µM | 0.63 µM | > 40 µM | 0.59 µM |  |  | Cn1cc(C2CC(c3ccccc3)=NN2C(=O)c2ccncc2)c2ccccc21 (configuration not stated) | 97.3 µM |  |  |  |  |  |
| 0.13 µM | 0.47 µM | 0.19 µM | 1.9 µM | 0.34 µM |  |  | COc1cccc(C2=NN(C(=O)c3ccc(OC)nc3)C(c3cn(C)c4ccc(OC)cc34)C2)c1 (configuration not stated) | > 300 µM |  |  |  |  |  |
| 3.71 µM | 3.39 µM | 2.08 µM | 15.6 µM | 2.26 µM |  |  | COc1ccc2c(c1)c(C1CC(c3ccc(Cl)cc3)=NN1C(=O)c1ccc(OC)nc1)cn2C (configuration not stated) | > 300 µM |  |  |  |  |  |
| 0.18 µM | 0.23 µM | 0.31 µM | 2.3 µM | 0.21 µM |  |  | COc1cc(C2=NN(C(=O)c3ccc(C)nc3)C(c3cn(C)c4ccccc34)C2)cc(OC)c1OC (configuration not stated) | > 300 µM |  |  |  |  |  |
| 0.99 µM | 1.11 µM | 1.33 µM | 2.9 µM | 1.1 µM |  |  | COc1ccc2c(c1)c(C1CC(c3ccccc3)=NN1C(=O)c1ccc(OC)nc1)cn2C (configuration not stated) | > 300 µM |  |  |  |  |  |
| > 10 µM | > 10 µM | > 10 µM | > 40 µM | > 10 µM |  |  | Cn1cc(C2CC(c3ccccc3)=NN2C(=O)c2cccnc2Cl)c2ccccc21 (configuration not stated) | > 300 µM |  |  |  |  |  |
| 0.56 µM | 0.45 µM | 0.23 µM | 2.3 µM | 0.18 µM |  |  | COc1ccc(C2=NN(C(=O)c3ccc(OC)nc3)C(c3cn(C)c4ccc(OC)cc34)C2)cc1 (configuration not stated) | > 300 µM |  |  |  |  |  |
| 0.48 µM | 0.71 µM | 0.22 µM | 2.6 µM | 0.41 µM |  |  | COc1ccc2c(c1)c(C1CC(c3ccc(F)cc3)=NN1C(=O)c1ccc(OC)nc1)cn2C (configuration not stated) | > 300 µM |  |  |  |  |  |
| 1.56 µM | 1.19 µM | 0.54 µM | 4.5 µM | 0.89 µM |  |  | COc1ccc(C2=NN(C(=O)c3cccnc3)C(c3cn(C)c4ccc(Br)cc34)C2)cc1 (configuration not stated) | > 300 µM |  |  |  |  |  |
| 4.31 µM | 3.04 µM | 3.13 µM | 9.7 µM | 3.98 µM |  |  | COc1ccc(C(=O)N2N=C(c3ccccc3)CC2c2cn(C)c3ccccc23)cn1 (configuration not stated) | > 300 µM |  |  |  |  |  |
| 1.16 µM | > 10 µM | 5.11 µM | 4.3 µM | 3.59 µM |  |  | COc1ccc2c(c1)c(C1CC(c3ccccc3)=NN1C(=O)c1cccnc1)cn2C (configuration not stated) | > 300 µM |  |  |  |  |  |
| > 10 µM | 4.25 µM | > 10 µM | 17.8 µM | > 10 µM |  |  | COc1ccc(C2=NN(C(=O)c3ccncc3)C(c3cn(C)c4ccc(Br)cc34)C2)cc1OC (configuration not stated) | > 300 µM |  |  |  |  |  |
| > 10 µM | > 10 µM | > 10 µM | > 40 µM | > 10 µM |  |  | COc1cc(C2=NN(C(=O)c3cccnc3)C(c3cn(C)c4ccc(Br)cc34)C2)cc(OC)c1OC (configuration not stated) | 131 µM |  |  |  |  |  |
| 0.81 µM | 1.02 µM | 0.91 µM | 2.1 µM | 1.27 µM |  |  | COc1cccc(C2=NN(C(=O)c3cccnc3)C(c3cn(C)c4ccc(OC)cc34)C2)c1 (configuration not stated) | 125 µM |  |  |  |  |  |
| 11.8 µM | > 10 µM | 6.91 µM | 18.4 µM | > 10 µM |  |  | Cn1cc(C2CC(c3ccc(Br)cc3)=NN2C(=O)c2cccnc2)c2cc(Br)ccc21 (configuration not stated) | > 300 µM |  |  |  |  |  |
| 6.96 µM | > 10 µM | > 10 µM | 19.3 µM | > 10 µM |  |  | COc1ccc2c(c1)c(C1CC(c3ccc(Br)cc3)=NN1C(=O)c1ccc(OC)nc1)cn2C (configuration not stated) | > 300 µM |  |  |  |  |  |
| 4.01 µM | 1.19 µM | 1.22 µM | 13.2 µM | 2.39 µM |  |  | Cc1ccc(C(=O)N2N=C(c3ccccc3)CC2c2cn(C)c3ccccc23)cn1 (configuration not stated) | 154 µM |  |  |  |  |  |
| 1.52 µM | 1.6 µM | 2.52 µM | 3.4 µM | 1.73 µM |  |  | Cn1cc(C2CC(c3ccccc3)=NN2C(=O)c2cccnc2)c2cc(Br)ccc21 (configuration not stated) | > 300 µM |  |  |  |  |  |
| 1.17 µM | 2.38 µM | 2.45 µM | 5.6 µM | 2.09 µM |  |  | COc1ccc(C2=NN(C(=O)c3cccnc3)C(c3cn(C)c4ccc(Br)cc34)C2)cc1OC (configuration not stated) | > 300 µM |  |  |  |  |  |
| 0.48 µM | 1.38 µM | 0.48 µM | 5.2 µM | 0.63 µM |  |  | Cn1cc(C2CC(c3ccc(F)cc3)=NN2C(=O)c2cccnc2)c2cc(Br)ccc21 (configuration not stated) | > 300 µM |  |  |  |  |  |

| SMILES | GI50 [1] | GI50 [3] | GI50 [4] | IC50 [5] | GI50 [6] | inhibition [7] | inhibition [8] | CC50 at 48 h [2] | Activity [9] | inhibition [10] | Activity [11] | Activity [12] | Activity [13] |
| --- | --- | --- | --- | --- | --- | --- | --- | --- | --- | --- | --- | --- | --- |
| COc1ccc(/C=C\c2cc(OC)c(OC)c(OC)c2)cc1O [COMBRETASTATIN A4] | 0.14 µM | 0.31 µM | 0.17 µM | 2.1 µM | 0.092 µM |  |  | > 300 µM | Active | Active | Active | 918.61 mm3 | 0.59 g |
